Assay results taken from ChEMBL document CHEMBL1131436, “Repaglinide and related hypoglycemic benzoic acid derivatives” (1998).
Where “and” joins values, the source holds several entries; their conditions need not be identical. Identical values can stand only once. Calls of active or inactive are those of the source. No cut-off for these calls is given here.

Key:
[1] = system: Rattus norvegicus; assay: Maximum % decrease of blood glucose (deltaBG) was observed within 4 hour after administration orally at 25 mg/kg dose to fasted adult female rats versus a control group; format: functional; conditions: route oral
Summary of the method: (§1)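 Female Wistar rats (Chbb THOM, SPF, 200-220 g), fasted 24 h, dosed orally by gavage as suspension in 1.5% Tylose methylcellulose (10 mL/kg). Whole blood from retrobulbar plexus under light halothane, deproteinized with 0.33 M HClO4; glucose by hexokinase/G6PDH, hourly up to 4 h. % decrease vs control group (N = 7), Student's t-test, P ≤ 0.05.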

[2] = system: Rattus norvegicus; assay: Maximum % decrease of blood glucose (deltaBG) was observed within 1 hour after administration orally at 0.5 mg/kg dose to fasted adult female rats versus a control group; format: functional; conditions: route oral; summary of the method: as §1
[3] = system: Rattus norvegicus; assay: Maximum % decrease of blood glucose (deltaBG) was observed within 4 hour after administration orally at 0.5 mg/kg dose to fasted adult female rats versus a control group; format: functional; conditions: route oral; summary of the method: as §1
[4] = system: Rattus norvegicus; assay: Maximum % decrease of blood glucose (deltaBG) was observed within 3 hour after administration orally at 0.1 mg/kg dose to fasted adult female rats versus a control group; format: functional; conditions: route oral; summary of the method: as §1
[5] = system: Rattus norvegicus; assay: Maximum % decrease of blood glucose (deltaBG) was observed within 2 hour after administration orally at 0.1 mg/kg dose to fasted adult female rats versus a control group; format: functional; conditions: route oral; summary of the method: as §1
[6] = system: Rattus norvegicus; assay: Maximum % decrease of blood glucose (deltaBG) was observed within 4 hour after administration orally at 0.1 mg/kg dose to fasted adult female rats versus a control group; format: functional; conditions: route oral, 0.1 mg/kg; summary of the method: as §1
[7] = system: Rattus norvegicus; assay: Maximum % decrease of blood glucose (deltaBG) was observed within 3 hour after administration orally at 0.5 mg/kg dose to fasted adult female rats versus a control group; format: functional; conditions: route oral; summary of the method: as §1
[8] = system: Rattus norvegicus; assay: Maximum % decrease of blood glucose (deltaBG) was observed within 2 hour after administration orally at 0.5 mg/kg dose to fasted adult female rats versus a control group; format: functional; conditions: route oral; summary of the method: as §1
[9] = system: Rattus norvegicus; assay: Maximum % decrease of blood glucose (deltaBG) was observed within 1 hour after administration orally at 0.1 mg/kg dose to fasted adult female rats versus a control group; format: functional; conditions: route oral; summary of the method: as §1
[10] = system: Rattus norvegicus; assay: Maximum % decrease of blood glucose (deltaBG) was observed within 4 hour after administration orally at 50 mg/kg dose to fasted adult female rats versus a control group; format: functional; conditions: route oral; summary of the method: as §1
[11] = system: Rattus norvegicus; assay: Maximum % decrease of blood glucose (deltaBG) was observed within 1 hr after administration orally at 0.5 mg/kg dose to fasted adult female rats versus a control group; format: functional; conditions: route oral; summary of the method: as §1
[12] = system: Rattus norvegicus; assay: Half-maximal effective dose was measured on rat blood glucose after administrating at 4 hr; format: functional; conditions: Rattus norvegicus, Blood, 4 h; read-out: ED50
Summary of the method: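 Adult fasted female Wistar rats (Chbb THOM, SPF, 200-220 g), food withdrawn 24 h; oral gavage of suspension in 1.5% Tylose (methylcellulose), 10 mL/kg. Retrobulbar blood under light halothane; glucose by hexokinase/G6PDH after HClO4 deproteinization, hourly to 4 h. ED50 from fit of glucose vs dose, y = b + [a × k/(k + x^nH)], Hill coefficient nH.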

[13] = system: Rattus norvegicus; assay: Maximum % decrease of blood glucose (deltaBG) was observed within 4 hour after administration orally at 0.1 mg/kg dose to fasted adult female rats versus a control group; NS =' not significant'; format: functional, organism-based; set-up: dose 0.1 mg/kg; summary of the method: as §1
[14] = system: Rattus norvegicus; assay: Maximum % decrease of blood glucose (deltaBG) was observed within 3 hour after administration orally at 0.1 mg/kg dose to fasted adult female rats versus a control group; NS =' not significant'; format: functional, organism-based; set-up: dose 0.1 mg/kg; summary of the method: as §1
[15] = system: Rattus norvegicus; assay: Maximum % decrease of blood glucose (deltaBG) was observed within 4 hour after administration orally at 0.3 mg/kg dose to fasted adult female rats versus a control group; format: functional; conditions: route oral; summary of the method: as §1
[16] = species: Rattus norvegicus; conditions: Blood, 0.1 mg/kg
[17] = species: Rattus norvegicus; conditions: Blood, 0.1 mg/kg; remark: listed apart in the source
[18] = species: Rattus norvegicus; conditions: Blood, 0.1 mg/kg; remark: listed apart in the source
[19] = system: Rattus norvegicus; assay: Maximum % decrease of blood glucose (deltaBG) was observed within 4 hour after administration orally at 5 mg/kg dose to fasted adult female rats versus a control group; format: functional; conditions: route oral; summary of the method: as §1
[20] = system: Rattus norvegicus; assay: Maximum % decrease of blood glucose (deltaBG) was observed within 4 hour after administration orally at 10 mg/kg dose to fasted adult female rats versus a control group; format: functional; conditions: route oral; summary of the method: as §1
[21] = system: Rattus norvegicus; assay: Maximum % decrease of blood glucose (deltaBG) was observed within 4 hour after administration orally at 10 mg/kg dose to fasted adult female rats versus a control group; NS =' not significant'; format: functional, organism-based; set-up: dose 10 mg/kg; summary of the method: as §1
[22] = system: Rattus norvegicus; assay: Maximum % decrease of blood glucose (deltaBG) was observed within 4 hour after administration orally at 50 mg/kg dose to fasted adult female rats versus a control group; NS =' not significant'; format: functional, organism-based; set-up: dose 50 mg/kg; summary of the method: as §1
[23] = system: Rattus norvegicus; assay: Maximum % decrease of blood glucose (deltaBG) was observed within 4 hour after administration orally at 5 mg/kg dose to fasted adult female rats versus a control group; NS =' not significant'; format: functional, organism-based; set-up: dose 5 mg/kg; summary of the method: as §1
[24] = system: Rattus norvegicus; assay: Maximum % decrease of blood glucose (deltaBG) was observed within 4 hour after administration orally at 1 mg/kg dose to fasted adult female rats versus a control group; NS =' not significant'; format: functional, organism-based; set-up: dose 1 mg/kg; summary of the method: as §1
[25] = system: Rattus norvegicus; assay: Maximum % decrease of blood glucose (deltaBG) was observed within 4 hour after administration orally at 0.4 mg/kg dose to fasted adult female rats versus a control group; format: functional; conditions: route oral; summary of the method: as §1
[26] = system: Rattus norvegicus; assay: Maximum % decrease of blood glucose (deltaBG) was observed within 4 hour after administration orally at 0.6 mg/kg dose to fasted adult female rats versus a control group; format: functional; conditions: route oral; summary of the method: as §1
[27] = system: Rattus norvegicus; assay: Maximum % decrease of blood glucose (deltaBG) was observed within 4 hour after administration orally at 100 mg/kg dose to fasted adult female rats versus a control group; NS =' not significant'; format: functional, organism-based; set-up: dose 100 mg/kg; summary of the method: as §1

O=C(O)c1ccc(CCNC(=O)c2cc(Cl)ccc2N2CCCC2)cc1
Delta BG [1]: -18%

CCCC(NC(=O)Cc1ccc(C(=O)O)c(OCC)c1)c1ccccc1N1CCCCC1 (centres undefined)
Delta BG [2]: -43% | Delta BG [3]: -35% | Delta BG [4]: -25% | Delta BG [5]: -30% | Delta BG [6]: -32% and -18% | Delta BG [7]: -34% | Delta BG [8]: -36% | Delta BG [9]: -32%

CCCC(NC(=O)Cc1ccccc1)c1ccccc1N1CCCCC1 (centres undefined)
Delta BG [10]: -10%

CCCC(NC(=O)Cc1ccc(C(=O)O)cc1)c1ccccc1N1CCCCC1 (centres undefined)
Delta BG [3]: -18% | Delta BG [4]: -16% | Delta BG [11]: -42% | Delta BG [5]: -17% | Delta BG [6]: -27% and -9% | Delta BG [7]: -23% | ED50 [12]: 0.07 mg/kg | Delta BG [8]: -34% | Delta BG [9]: -27%

COc1ccc(Cl)cc1C(=O)NCCc1ccc(S(=O)(=O)NC(=O)NC2CCCCC2)cc1 [GLYBURIDE]
Delta BG [13]: inactive | Delta BG [14]: inactive | Delta BG [15]: -25% | Delta BG [16]: inactive | Delta BG [17]: inactive | ED50 [12]: 0.255 mg/kg | Delta BG [18]: inactive

CC(NC(=O)Cc1ccc(C(=O)O)cc1)c1cc(Cl)ccc1N1CCCCC1 (centres undefined)
Delta BG [19]: -18% | Delta BG [20]: -36%

CC(NC(=O)Cc1cccc(C(=O)O)c1)c1ccccc1N1CCCCC1 (centres undefined)
Delta BG [1]: -12%

CCCC(NCCc1ccc(C(=O)O)cc1)c1ccccc1N1CCCCC1 (centres undefined)
Delta BG [21]: Not significant

CC(NC(=O)Cc1ccc(-c2nn[nH]n2)cc1)c1ccccc1N1CCCCC1 (centres undefined)
Delta BG [22]: Not significant

CC(NC(=O)Cc1ccc(C(=O)O)cc1)c1cc(Cl)ccc1N1CCCCCC1 (centres undefined)
Delta BG [23]: Not significant

CC(NC(=O)Cc1ccc(S(=O)(=O)NC(=O)NC2CCCCC2)cc1)c1ccccc1N1CCCCC1 (centres undefined)
Delta BG [19]: -42% | Delta BG [24]: Not significant

O=C(Cc1ccc(C(=O)O)cc1)NC(c1ccccc1)c1ccccc1N1CCCCC1 (centres undefined)
ED50 [12]: 0.38 mg/kg | Delta BG [25]: -23% | Delta BG [26]: -36%

CC(NC(=O)Cc1ccc(C(=O)O)cc1)c1cccc(N2CCCCC2)c1 (centres undefined)
Delta BG [1]: -15%

O=C(NCCc1ccccc1)c1cc(Cl)ccc1N1CCCCCCCC1
Delta BG [27]: Not significant
